PHOSPHO1 inh – inhibitors of human PHOSPHO1 phosphatase | Q8TCT1 | recombinant PHOSPHO1, absorbance phosphatase assay | inhibition, % at 13.3 µM | hit rate 1.1% among 290,000 | AID 1565; in the data active = inhibition above about 60%
MrgX1 antagonist – antagonists of human MrgX1 receptor; MRGX1-HEK293 calcium flux, Fluo-4, BAM8-22 antagonism; stronger effect = lower value; hit rate 1.3% among 310,000; Q96LB2; AID 588676; B-score at 10 µM;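 active = calcium-response B-score plate-corrected more than 3 library SD below zero, starting fluorescence within 5 deviations, no agonist response on first addition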;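 note: peak minus trough fluorescence over baseline after final BAM8-22 challenge near maximal dose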
Target sequence (Q96LB2 whole entry, looked up): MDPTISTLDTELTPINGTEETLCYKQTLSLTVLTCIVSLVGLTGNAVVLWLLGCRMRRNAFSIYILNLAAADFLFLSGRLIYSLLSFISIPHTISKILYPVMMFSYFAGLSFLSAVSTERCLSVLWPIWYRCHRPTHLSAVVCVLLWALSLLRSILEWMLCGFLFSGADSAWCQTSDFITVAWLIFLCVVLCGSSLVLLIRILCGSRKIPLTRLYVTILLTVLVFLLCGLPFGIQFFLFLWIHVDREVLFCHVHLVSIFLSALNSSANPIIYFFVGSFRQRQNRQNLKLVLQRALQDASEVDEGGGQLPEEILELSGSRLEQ
MrgX1 agonist – activates human MrgX1 receptor signaling | B-score at 10 µM | MrgX1-HEK293 cells, Fluo-4 calcium fluorescence, agonist mode; stronger effect = higher value | AID 588627 | hit rate 0.44% among 310,000 | Q96LB2;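 active = calcium response B-score plate-corrected fluorescence ratio at least 3 library SD, with starting fluorescence B-score inside 5 SD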
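Test system: Stable human MrgX1 HEK293 cell line | Schedule: Overnight plating before 1 h dye loading | Read-out basis: Baseline-normalised fluorescence change ratio, B-scored | Detection: Kinetic calcium dye fluorescence, Fluo-4 NW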
MrgX1 allo act – allosterically activates human MrgX1 receptor signaling; hit rate 0.63% among 310,000; Q96LB2; B-score at 10 µM; MrgX1-HEK293, Fluo-4 calcium flux, FDSS; stronger effect = higher value;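 active = plate-corrected calcium response at least 3 library SD above typical, normal starting fluorescence, not activating the receptor alone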;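 note: compound read alongside a low EC10 to EC30 dose of BAM8-22 agonist; peak minus trough fluorescence over baseline measured at the second addition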
RGS4 act – RGS4 potentiation or activation; HEK293 M3R/inducible RGS4, carbachol calcium flux Fluo4; stronger effect = lower value; hit rate 0.92% among 310,000; B-score at 10 µM;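 active = B-score of the integrated calcium signal more than 4 SD below the library mean, with starting fluorescence not abnormally high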;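 note: negative B-score means reduced calcium response which marks RGS4 activation or potentiation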
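Detection: kinetic calcium fluorescence imaging with Fluo4-AM dye, 2 µM / Material: HEK293 cells with stable M3R and inducible RGS4 / Schedule: recording 10 s baseline at 1 Hz, 100 s post-agonist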
RGS4 inh – inhibitors of human RGS4; B-score at 10 µM; HEK293 M3R/RGS4 inducible, Fluo-4 calcium flux; stronger effect = higher value; triggered by carbachol at its EC20; hit rate 0.45% among 310,000; P49798;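 active = B-score, a plate-corrected calcium signal, over three deviations above library mean, with baseline fluorescence within five deviations of library mean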;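 note: RGS4 expression induced by doxycycline in cells with stable M3 receptor; B-score is computed from the integrated fluorescence ratio over baseline after carbachol; higher B-score means a larger calcium signal and so more RGS4 inhibition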
Target sequence (P49798 whole entry, looked up): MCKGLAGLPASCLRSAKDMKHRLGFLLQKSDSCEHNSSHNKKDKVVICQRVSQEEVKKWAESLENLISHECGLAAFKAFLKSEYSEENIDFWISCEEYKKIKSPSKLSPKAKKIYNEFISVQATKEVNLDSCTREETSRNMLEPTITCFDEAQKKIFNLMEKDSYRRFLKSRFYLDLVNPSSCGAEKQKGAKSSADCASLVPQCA
Starred values were filed as active, the others as inactive. Rows were chosen to be rich in hits. Some 4.5% of all compounds tested hit in one or more screens of this group.

Screening Clc1ccc2nc(CSc3nnc4ccccn34)cn2c1 returned PHOSPHO1 inh 60*, MrgX1 antagonist inactive, MrgX1 agonist inactive, MrgX1 allo act inactive, RGS4 act inactive and RGS4 inh inactive.
`O=C(CCC(=O)Nc1cccc(C(F)(F)F)c1)NCC1CCCO1` (stereo not drawn) gave MrgX1 antagonist inactive, MrgX1 agonist inactive, MrgX1 allo act inactive, RGS4 act inactive and RGS4 inh inactive.
For CC1(c2nnc(-c3ccc(Cl)cc3)o2)CC(c2c(Cl)cccc2Cl)=NO1 (stereo not drawn) the results were PHOSPHO1 inh 30, MrgX1 antagonist inactive, MrgX1 agonist inactive, MrgX1 allo act inactive, RGS4 act -9.2* and RGS4 inh inactive.
`O=C(CSCc1cccc(Cl)c1)Nc1ccccc1-c1ccccc1` gave PHOSPHO1 inh -6, MrgX1 antagonist inactive, MrgX1 agonist inactive, MrgX1 allo act inactive, RGS4 act inactive and RGS4 inh inactive.
COc1cc2c(cc1NC(=O)COC(=O)CNS(=O)(=O)c1ccc(C)cc1)oc1ccccc12 was read as PHOSPHO1 inh -9, MrgX1 antagonist inactive, MrgX1 agonist inactive, MrgX1 allo act inactive, RGS4 act inactive and RGS4 inh inactive.
`N#Cc1c(-c2ccncc2)c2c([nH]c1=S)CCCC2` gave PHOSPHO1 inh 77*, MrgX1 antagonist inactive, MrgX1 agonist inactive, MrgX1 allo act inactive, RGS4 act inactive and RGS4 inh inactive.
Screening COCCNC(=O)C1(C)C=CC2(CCCCC2)N1C(=O)c1ccccc1 (stereo not drawn) returned PHOSPHO1 inh 8, MrgX1 antagonist inactive, MrgX1 agonist inactive, MrgX1 allo act inactive, RGS4 act inactive and RGS4 inh inactive.
Screening Cc1ccc(OCC(=O)NNC(=S)NC(=O)C2CCCCC2)c(C)c1 returned PHOSPHO1 inh 3, MrgX1 antagonist inactive, MrgX1 agonist 48*, MrgX1 allo act inactive, RGS4 act -7.1* and RGS4 inh inactive.
Screening CCCCCCCCn1ccc(=N)cc1 returned PHOSPHO1 inh 6, MrgX1 antagonist inactive, MrgX1 agonist inactive, MrgX1 allo act inactive, RGS4 act inactive and RGS4 inh inactive.
CS(=O)(=O)Nc1ccc(-c2cc(/C=C3\SC(N)=NC3=O)c[nH]c2=O)cc1 was read as PHOSPHO1 inh 31, MrgX1 antagonist inactive, MrgX1 agonist inactive, MrgX1 allo act inactive, RGS4 act inactive and RGS4 inh inactive.
Screening Cc1ccccc1-n1c(SCC(=O)c2cc(C)n(C)c2C)nnc1-c1ccncc1 returned PHOSPHO1 inh 93*, MrgX1 antagonist inactive, MrgX1 agonist inactive, MrgX1 allo act inactive, RGS4 act inactive and RGS4 inh inactive.
For CN(C)c1ccc(NC(=O)CSc2nnc(-c3cccs3)n2Cc2ccco2)cc1 the results were PHOSPHO1 inh 90*, MrgX1 antagonist inactive, MrgX1 agonist inactive, MrgX1 allo act inactive, RGS4 act inactive and RGS4 inh inactive.
`O=C(CCN1C(=O)/C(=C/c2ccccc2Cl)SC1=S)NCCc1ccc(O)cc1` gave PHOSPHO1 inh 45, MrgX1 antagonist inactive, MrgX1 agonist inactive, MrgX1 allo act inactive, RGS4 act inactive and RGS4 inh inactive.
`Oc1ccccc1-c1cc(C(F)(F)C(F)F)nc(-c2ccccc2)n1` gave PHOSPHO1 inh 4, MrgX1 antagonist inactive, MrgX1 agonist inactive, MrgX1 allo act inactive, RGS4 act inactive and RGS4 inh inactive.
For CC1(C)CC(=O)c2sc(NS(C)(=O)=O)nc2C1 the results were PHOSPHO1 inh 7, MrgX1 antagonist inactive, MrgX1 agonist inactive, MrgX1 allo act inactive, RGS4 act inactive and RGS4 inh inactive.
For CCCCn1c(-c2csc3ccccc23)n[nH]c1=S the results were PHOSPHO1 inh 95*, MrgX1 antagonist inactive, MrgX1 agonist inactive, MrgX1 allo act inactive, RGS4 act inactive and RGS4 inh inactive.
For CC(=O)NC(Nc1c(C)n(C)n(-c2ccccc2)c1=O)C(Cl)(Cl)Cl (stereo not drawn) the results were PHOSPHO1 inh -16, MrgX1 antagonist inactive, MrgX1 agonist inactive, MrgX1 allo act inactive, RGS4 act inactive and RGS4 inh inactive.
Cc1nonc1C(=O)N/N=C/c1cc2c(cc1Br)OCO2 was read as PHOSPHO1 inh 37, MrgX1 antagonist -5*, MrgX1 agonist inactive, MrgX1 allo act inactive, RGS4 act inactive and RGS4 inh inactive.
Clc1ccc(C2=NCCN2)cc1 was read as PHOSPHO1 inh 44, MrgX1 antagonist inactive, MrgX1 agonist inactive, MrgX1 allo act inactive, RGS4 act inactive and RGS4 inh inactive.
For Cc1ccc(NC(=O)C2CCN(S(=O)(=O)c3ccc4c(c3)CCCC(=O)N4)CC2)c(Br)c1 the results were PHOSPHO1 inh 53, MrgX1 antagonist inactive, MrgX1 agonist inactive, MrgX1 allo act inactive, RGS4 act inactive and RGS4 inh inactive.
`Nc1nc(CN2CCN(Cc3ccccc3)CC2)nc(Nc2ccc3c(c2)OCCO3)n1` gave PHOSPHO1 inh 24, MrgX1 antagonist inactive, MrgX1 agonist inactive, MrgX1 allo act inactive, RGS4 act inactive and RGS4 inh inactive.
Cc1ccc(Cl)c2sc(N3CCN(C(=O)c4ccco4)CC3)nc12 was read as MrgX1 antagonist inactive, MrgX1 agonist inactive, MrgX1 allo act inactive, RGS4 act inactive and RGS4 inh inactive.
Screening Cc1ccc(C(=O)NCC2CCCN2S(=O)(=O)c2cccs2)cc1C (stereo not drawn) returned MrgX1 antagonist inactive, MrgX1 agonist inactive, MrgX1 allo act inactive, RGS4 act inactive and RGS4 inh inactive.
Screening CCN1CCSc2ccc(C(=O)NCc3ccc(OC(C)C)cc3)cc21 returned PHOSPHO1 inh 44, MrgX1 antagonist inactive, MrgX1 agonist inactive, MrgX1 allo act inactive, RGS4 act inactive and RGS4 inh inactive.
For N#C/C(C(N)=O)=C1/CCc2ccccc2N1 the results were PHOSPHO1 inh 5, MrgX1 antagonist -4.9*, MrgX1 agonist inactive, MrgX1 allo act inactive, RGS4 act inactive and RGS4 inh inactive.
`CN(CC(=O)Nc1cccc(F)c1)C(=O)c1ccc(N2CCOCC2)c([N+](=O)[O-])c1` gave PHOSPHO1 inh 29, MrgX1 antagonist inactive, MrgX1 agonist inactive, MrgX1 allo act inactive, RGS4 act inactive and RGS4 inh inactive.
Screening CS(=O)(=O)c1cccc(-c2nnc(NC(=O)C3=COCCO3)o2)c1 returned MrgX1 antagonist -4.9*, MrgX1 agonist inactive, MrgX1 allo act inactive, RGS4 act inactive and RGS4 inh inactive.
Screening CC(=O)Nc1ccc(/C=C/c2ccc3c([N+](=O)[O-])cccc3n2)cc1 returned PHOSPHO1 inh 40, MrgX1 antagonist inactive, MrgX1 agonist inactive, MrgX1 allo act inactive, RGS4 act inactive and RGS4 inh inactive.

Screening results deposited in PubChem by several laboratories.
